The results in this text go back to ChEMBL document CHEMBL3612036, “Design, Synthesis, and Cardioprotective Effects of N-Mercapto-Based Hydrogen Sulfide Donors” (J Med Chem, 2015).

As a reminder, the inhibition in vivo is the drop in the measured response relative to a control, in per cent.

Activity calls are given as the source filed them. The rule behind the calls is not given here.

Series [1] relates to Mus musculus. Description: Effect on area-at-risk per left ventricle in C57BL6/J mouse model of myocardial ischemia/reperfusion at 50 and 100 ug/kg dosed through direct intracardiac injection at time of reperfusion by TTC staining method. Format: organism-based, Heart left ventricle. Particulars: in vivo, 0.1 mg/kg. Put shortly:
(§1)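 Male C57BL/6J mice, 10–12 weeks old, anesthetised with pentobarbital (50 mg/kg) plus ketamine (60 mg/kg). Left coronary artery occluded with PE-10 tubing for 45 min. Single intracardiac injection at reperfusion; vehicle 0.5% v/v THF in sterile saline. Reperfusion lasted 24 h, then area-at-risk and infarct measured by Evans blue/TTC staining. n = 6–17 per group.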

Series [2] deals with H9c2. Description: Cytoprotective activity against H2O2-induced cell damage in rat H9c2 cells at 160 uM pre-incubated for 1 hr before H2O2 challenge for 5 hrs in presence of 480 uM cysteine by LDH release assay. Format: functional, cell-based. Summed up:
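H9c2 cells at about 70% confluence were preconditioned 1 h with donor plus cysteine (480 μM), then treated with H2O2 (400 μM) for 5 h. Extracellular LDH was measured in supernatant; intracellular LDH in lysate made with 2% Triton X-100 in DMEM. Kit reaction ran 10 min at room temperature, read at 490/600 nm. % release = extracellular/(extracellular+intracellular). Run 4 times.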
For orientation: Release of lactate dehydrogenase indicates damage to the cell membrane.

Series [3] concerns H9c2. Description: Cytoprotective activity against H2O2-induced cell damage in rat H9c2 cells assessed as reduction in mitochondrial membrane potential loss at 160 uM pre-incubated for 1 hr before H2O2 challenge for 5 hrs in presence of 480 uM cysteine by Rh123 dye based fluorescent microscopy. Format: functional. Summed up: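 H9c2 cells were grown in high-glucose DMEM with 10% FBS at 37 °C, 5% CO2. They were pretreated 1 h with donor plus cysteine (480 μM), then given H2O2 (400 μM) for 5 h. Rh123 (10 mg/L) was added for 15 min at 37 °C. Fluorescence microscopy gave mean Rh123 intensity from four random fields.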

For series [4], the system named is Mus musculus. Description: Cardioprotective activity in C57BL6/J mouse model of myocardial ischemia/reperfusion assessed as reduction in infarct size per area-at-risk at 100 ug/kg dosed through direct intracardiac injection at time of reperfusion by TTC staining method. Format: functional. The following applies: Myocardium. Put shortly: as §1
Series [5] relates to H9c2. Description: Cytotoxicity against rat H9c2 cells assessed as reduction in cell viability at 160 uM in presence of 480 uM cysteine incubated for 1 hr by CCK8 assay. Format: cell-based. Particulars: h9c2, 1 h. Put shortly:
(§2)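 H9c2 cells (high-glucose DMEM, 10% FBS, 37 °C, 5% CO2) were exposed 1 h to donor over 20–160 μM, either alone or with 480 μM cysteine, then washed twice with PBS. Viability was measured by CCK-8 (1:10 dilution, 3 h at 37 °C, absorbance 450 nm). The mean OD of 4 wells was expressed as % of control, in triplicate.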

Series [6] has as its system Mus musculus. Description: Cardioprotective activity in C57BL6/J mouse model of myocardial ischemia/reperfusion assessed as reduction in infarct size per area-at-risk at 50 ug/kg dosed through direct intracardiac injection at time of reperfusion by TTC staining method. Particulars: Myocardium. Format: functional. Put shortly: as §1
Series [7] relates to Mus musculus. Description: Cardioprotective activity in C57BL6/J mouse model of myocardial ischemia/reperfusion assessed as reduction in circulating cardiac troponin-1 level at 50 ug/kg dosed through direct intracardiac injection at time of reperfusion. The series is classed as functional, organism-based. Particulars: Heart. Summed up: (§3)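 Male C57BL/6J mice, 10–12 weeks old, were anesthetized with pentobarbital (50 mg/kg) plus ketamine (60 mg/kg). The left coronary artery was occluded for 45 min. At reperfusion, donor was injected intracardiac: dissolved in THF, diluted in sterile saline to 0.05 or 0.1 mg/mL, final 0.5% v/v THF. Vehicle was 0.5% THF in saline. Tail-vein blood was drawn at 4 h reperfusion for troponin I.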

The nature of series [8]: […] peak time for H2S release in pH 7.4 PBS buffer containing 10% THF incubated for 2 hrs at room temperature in presence of cysteine by methylene blue based UV-Vis spectrometry. The series is classed as physicochemical. The following applies: pH 7.4, 2 h. Summed up: (§4)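 Donor (30 mM THF stock; 0.1 mM final) was added to PBS (pH 7.4, 50 mM)/THF 9:1 containing the stated thiol, at room temperature for 2 h. 1.0 mL aliquots were taken periodically into methylene blue cocktail (zinc acetate, N,N-dimethyl-p-phenylenediamine in HCl, FeCl3 in HCl) and reacted 15 min. Absorbance was read at 670 nm and H2S quantified against a Na2S calibration curve; peak concentration and peak time were recorded.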

Series [9] deals with Mus musculus. Description: Cardioprotective activity in C57BL6/J mouse model of myocardial ischemia/reperfusion assessed as reduction in circulating cardiac troponin-1 level at 100 ug/kg dosed through direct intracardiac injection at time of reperfusion. The series is classed as functional, organism-based. The following applies: Heart. Put shortly: as §3
Series [10] in a line: GSH-induced H2S release assessed as peak H2S level in pH 7.4 PBS buffer containing 10% THF incubated for 2 hrs at room temperature in presence of cysteine by methylene blue based UV-Vis spectrometry. Format: physicochemical. Particulars: pH 7.4, 2 h. Put shortly: as §4
Series [11] can be described thus: GSH-induced H2S release assessed as peak H2S level in pH 7.4 PBS buffer containing 10% THF incubated for 2 hrs at room temperature in presence of 1 mM GSH by methylene blue based UV-Vis spectrometry. Format: physicochemical. The following applies: pH 7.4, 2 h. Summed up: as §4
Series [12] relates to H9c2. Description: Cytotoxicity against rat H9c2 cells assessed as reduction in cell viability at >80 uM incubated for 1 hr by CCK8 assay. The series is classed as cell-based. Particulars: h9c2, 1 h. Put shortly:
as §2
Background: Tetrazolium dyes change colour on reduction, which living cells bring about.

Series [13] in a line: […] peak time for H2S release in pH 7.4 PBS buffer containing 10% THF incubated for 2 hrs at room temperature in presence of 1 mM GSH by methylene blue based UV-Vis spectrometry. Format: physicochemical. The following applies: pH 7.4, 2 h. Summed up:
as §4

Series [14] has as its system H9c2. Description: Cytotoxicity against rat H9c2 cells assessed as reduction in cell viability at <40 uM incubated for 1 hr by CCK8 assay. Format: cell-based. Particulars: h9c2, 1 h. Put shortly:
as §2

Series [15] has as its system Mus musculus. Description: Cardioprotective activity in C57BL6/J mouse model of myocardial ischemia/reperfusion assessed as reduction in infarct size per area-at-risk dosed through direct intracardiac injection at time of reperfusion by TTC staining method. The series is classed as functional, organism-based. The following applies: Myocardium. Put shortly: as §1
The nature of series [16]: Induction of […] release in pH 7.4 PBS buffer containing 10% THF incubated for 2 hrs at room temperature in presence of 0.5 mM cysteine by methylene blue based UV-Vis spectrometry. Format: physicochemical. Particulars: pH 7.4, 2 h. Summed up: as §4
The nature of series [17]: Induction of […] release in pH 7.4 PBS buffer containing 10% THF incubated for 2 hrs at room temperature in presence of 2 mM cysteine by methylene blue based UV-Vis spectrometry. Format: physicochemical. Particulars: pH 7.4, 2 h. Summed up: as §4

Consider `O=C(NSC(=O)c1ccc(F)cc1)c1ccccc1`, for which the Activity entry in the series with Mus musculus [1] was “Non-toxic”; with H9c2 [5], “Non-toxic”; in series [10] it was 39.5 µM; in series [11], 40.6 µM; in the series on H9c2 [12], “Toxic”; with H9c2 [14], “Non-toxic”. Besides, the result with H9c2 [2] and in the series on H9c2 [3] was Active. Further, the inhibition in vivo at 0.1 mg/kg in the series with Mus musculus [4] stood at 50%. Also, the inhibition in vivo at 0.05 mg/kg with Mus musculus [6] worked out at 50%. Besides, the inhibition result with Mus musculus [7] and with Mus musculus [9] was “Active” throughout. For the same molecule, the values for the Time in series [8] and in [13] were 50 min and 55 min, respectively. For the same molecule, the inhibition result in the series on Mus musculus [15] is “Dose-dependent effect”.

Consider `O=C(NSC(=O)c1ccccc1)c1ccccc1`, for which the Activity entry in the series with Mus musculus [1] is “Non-toxic”; in the series on H9c2 [5], “Non-toxic”; in series [16] it was “Not Active”; in [17], “Active”; in [10], 55.8 µM; in series [11], 51.2 µM. For the same molecule, the Activity result is reported as “Toxic” in the series on H9c2 [12] and “Non-toxic” with H9c2 [14]. For the same molecule, the outcome in the series on H9c2 [2] and in the series on H9c2 [3] was Active. Besides, the inhibition in vivo at 0.1 mg/kg with Mus musculus [4] amounted to 35%. Besides, the values for the Time in [8] and in [13] were 55 min and 65 min, respectively. In the series with Mus musculus [15], the inhibition entry was “Dose-dependent effect”.
